Source: ChEMBL document CHEMBL1154882, “Hydrogenative desulphurization of thienopyrrolizinones: an easy and selective access to (Z)-phenethylidenepyrrolizinones with in vitro cytotoxic activity” (Eur J Med Chem, 2010)

Legend:
[1] = tested on: KB; test: Cytotoxicity against human KB cells assessed as growth inhibition after 72 hrs by MTS assay; format: functional, cell-based
Outline: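 KB cells seeded at 650 cells/well and dosed 24 h later with DMSO solutions (1% final DMSO, also given to controls) over a range starting at 0.5 nM. After 72 h exposure, MTS added for 3 h at 37 °C and A490 read. Proliferation inhibition taken versus control OD. IC50 (50% inhibition) determined in separate duplicate for compounds giving over 80% inhibition at 10^-6 M.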

[2] = tested on: KB; test: Cytotoxicity against human KB cells assessed as growth inhibition at 1 uM after 72 hrs by MTS assay; format: functional
Outline: (§1)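 KB cells plated at 650 cells/well, treated 24 h later with compounds in DMSO at 10^-5 or 10^-6 M, in triplicate. Controls got DMSO at 1% final volume; taxotere 2.5×10^-10 M served as reference. After 72 h exposure, MTS reagent added for 3 h at 37 °C and absorbance read at 490 nm. Results given as percent inhibition of proliferation relative to control OD.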

[3] = tested on: KB; test: Cytotoxicity against human KB cells assessed as growth inhibition at 10 uM after 72 hrs by MTS assay; format: functional; outline: as §1
[4] = Inhibition of tubulin

Row | Compound | IC50 [1] [nM] | inhibition at 1 µM [2] [%] | inhibition at 10 µM [3] [%] | IC50 [4] [nM]
1 | COc1ccc(/C(C)=C2/CC(=O)c3cccn32)cc1O | 70 | 91 | 95 | –
2 | COc1ccc(-c2csc3c2-n2cccc2C3=O)cc1 | 50 | 92 | 84 | –
3 | C/C(=C1\CC(=O)c2cccn21)c1ccc(Cl)cc1 | – | 0 | 0 | –
4 | COc1ccc(/C(C)=C2/CC(=O)c3cccn32)cc1 | – | 1 | 78 | –
5 | CC(=O)O[C@@]12CO[C@@H]1C[C@H](O)[C@@]1(C)C(=O)[C@H](O)C3=C(C)[C@@H](OC(=O)[C@H](O)[C@@H](NC(=O)OC(C)(C)C)c4ccccc4)C[C@@](O)([C@@H](OC(=O)c4ccccc4)[C@H]21)C3(C)C [DOCETAXEL] | 0.4 | – | – | –
6 | CC(C)C1CC(=O)c2cccn21 (configuration not stated) | – | 0 | 0 | –
7 | COc1ccc(-c2csc3c2-n2cccc2C3=O)cc1O | 5.7 | 86 | 86 | 2900
